The record followed here is ChEMBL document CHEMBL4342478, “Discovery of Potent N-Ethylurea Pyrazole Derivatives as Dual Inhibitors of Trypanosoma brucei and Trypanosoma cruzi” (ACS Med Chem Lett, 2020).

Molecules are shown by their SMILES. The source made the active and inactive calls. The calls are words filed in the database; no cut-off is given here. Where only a bound is given, the exact number is not on record here.

Data set [1] concerns Trypanosoma cruzi. In words: Trypanosomacidal activity against Trypanosoma cruzi strain Y trypomastigotes assessed as reduction in number of infected cells at 0.312 uM measured for 24 to 96 hrs by Hoechst 33342 staining based fluorescence imaging assay relative to benznidazole. In kind it is functional. Summed up:
(§1)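 Time-to-kill assay against intracellular T. cruzi, with test article at 0.312 or 0.078 μM. Controls were benznidazole 20 μM, posaconazole 0.04 μM and DMSO. The number of infected host cells was tracked over time after drug addition.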

The nature of data set [2]: Selectivity index, ratio of cytotoxicity against rat H9C2 cells to IC50 for antitrypanosomal activity against Trypanosoma cruzi infected in rat H9C2 cells. In kind it is toxicity, cell-based. To be noted: read-out: Selectivity Index.
The nature of data set [3]: Selectivity index, ratio of IC50 for human HEK293 cells incubated for 69 hrs by resazurin dye based fluorescence analysis to IC50 for antitrypanosomal activity against Trypanosoma brucei brucei BS427. It counts as toxicity. To be noted: read-out: Ratio IC50.
Data set [4] concerns Trypanosoma brucei rhodesiense. The data set is described as follows: Antitrypanosomal activity against blood stream form of Trypanosoma brucei rhodesiense STIB900 after 72 hrs by Alamar blue based fluorometric assay. In kind it is functional, organism-based. On the technique in general: The colour change of resazurin is a common sign of viable cells or microbes.
In data set [5] the test system is Trypanosoma cruzi. In words: Antitrypanosomal activity against Trypanosoma cruzi Tulahuen C2C4 trypomastigotes infected in rat L6 cells after 96 hrs by photometric analysis. It counts as functional, organism-based.
Data set [6] has as its system Trypanosoma cruzi. The data set is described as follows: Trypanosomacidal activity against Trypanosoma cruzi strain Y trypomastigotes assessed as reduction in number of infected cells at 0.312 uM measured within first 24 hrs by Hoechst 33342 staining based fluorescence imaging assay. In kind it is functional, organism-based. Summed up:
as §1

The nature of data set [7]: Kinetic solubility of compound at pH 2 to 6.5 by nephelometry. In kind it is physicochemical. The settings on record: buffer, read-out: Kinetic_solubility.
A further data set concerns Plasmodium falciparum. In words: Antiplasmodial activity against erythrocytic stage of Plasmodium falciparum after 48 hrs by [3H]-hypoxanthine incorporation assay. It counts as functional, organism-based.
Data set [8] relates to Trypanosoma brucei brucei. The data set is described as follows: Antitrypanosomal activity against Trypanosoma brucei brucei BS427 after 48 hrs by resazurin dye based fluorescence assay. It counts as functional, organism-based. To be noted: Trypanosoma brucei, BS427, 48 h; read-out: IC50. Summed up:
(§2)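 IC50 values are the mean of two independent experiments. The T. b. brucei assay uses free parasites. The T. cruzi assay uses intracellular parasites in H9c2 host cells.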

Data set [9] relates to Trypanosoma cruzi. In words: Antitrypanosomal activity against Trypanosoma cruzi infected in rat H9C2 cells by DRAQ5 DNA dye based imaging analysis. It counts as functional, organism-based. Summed up:
as §2

The next data set has as its system Leishmania donovani. In words: AntiLeishmanial activity against amastigote form of Leishmania donovani MHOM/ET/67/L82 after 72 hrs by Alamar blue dye based fluorometric analysis. It counts as functional, organism-based.
Data set [10] has as its system Trypanosoma cruzi. In words: Trypanosomacidal activity against Trypanosoma cruzi strain Y trypomastigotes assessed as reduction in number of infected cells at 0.078 uM measured within first 24 hrs by Hoechst 33342 staining based fluorescence imaging assay. In kind it is functional, organism-based. Summed up:
as §1

A short description of data set [11]: Half life in human liver microsomes. It counts as ADME, Microsome.
The nature of data set [12]: Metabolic stability in human liver microsomes. It counts as ADME, Microsome. (In general: Microsomes from liver hold many membrane-bound enzymes, among them those of drug oxidation.)
Data set [13] concerns Trypanosoma cruzi. In words: Trypanosomacidal activity against Trypanosoma cruzi strain Y trypomastigotes assessed as reduction in number of infected cells at 0.078 uM measured for 24 to 96 hrs by Hoechst 33342 staining based fluorescence imaging assay relative to benznidazole. In kind it is functional. Summed up:
as §1

In data set [14] the test system is Trypanosoma cruzi. The data set is described as follows: Antitrypanosomal activity against Trypanosoma cruzi Brazil trypomastigotes expressing firefly luciferase infected in BALB/c mouse assessed as reduction in parasitemia at 50 mg/kg, po via gavage twice daily at 30 mins after administration with 50 mg/kg, ip CYP inhibitor, 1-aminobenzotriazole twice daily and measured after 6 days by bioluminescence assay. It counts as functional, organism-based. Summed up:
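BALB/c mice were infected with trypomastigotes of a transgenic T. cruzi Brazil strain expressing firefly luciferase. Treatment was by oral gavage twice daily: vehicle (PBS with 2% methylcellulose and 0.5% Tween 80), or 50 mg/kg test article given 30 min after ip 1-aminobenzotriazole 50 mg/kg. Benznidazole 30 mg/kg was given by oral gavage once daily. Parasite load was measured by bioluminescence imaging at treatment day 0 (3 days post infection) and day 6.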

Data set [15] is described as follows: Metabolic stability in mouse liver microsomes. In kind it is ADME, Microsome.
Data set [16] in a line: Toxicity in BALB/c mouse infected with Trypanosoma cruzi Brazil trypomastigotes expressing firefly luciferase assessed as lethargy at 50 mg/kg, po via gavage twice daily at 30 mins after administration with 50 mg/kg, ip CYP inhibitor, 1-aminobenzotriazole twice daily. It counts as organism-based. To be noted: in vivo, 0.5 h. Summed up:
(§3)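 Acutely infected BALB/c mice carried luciferase-expressing T. cruzi Brazil strain. Mice received oral gavage twice daily of 50 mg/kg test article in PBS with 2% methylcellulose and 0.5% Tween 80. Each dose followed ip 1-aminobenzotriazole 50 mg/kg by 30 min.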

Data set [17] in a line: Toxicity in BALB/c mouse infected with Trypanosoma cruzi Brazil trypomastigotes expressing firefly luciferase assessed as body weight loss at 50 mg/kg, po via gavage twice daily at 30 mins after administration with 50 mg/kg, ip CYP inhibitor, 1-aminobenzotriazole twice daily. In kind it is organism-based. To be noted: in vivo, 0.5 h. Summed up: as §3

One may read the IC50 as the concentration that inhibits the measured activity by half. Consider `O=C(NCCn1ccc(-c2ccccc2)n1)N1CCCCC1`, for which, in the data set with Trypanosoma cruzi [1], the “fold change (FC)” value is 36. Also, the selectivity ratio in [2] turned out to be 32. Moreover, in data set [3], the selectivity ratio at 69 h stood at 1350. The result (in [4]; in the data set on Trypanosoma cruzi [5]; with Trypanosoma cruzi [6]; in the data set on Plasmodium falciparum; in the data set with Leishmania donovani) was Active. Also, in [7], the solubility kinetic was > 20 µg/mL. The IC50 in data set [8] is 60 nM; in the data set with Trypanosoma cruzi [9] it was 250 nM.
By half-life is commonly meant how long it takes for the measured level to halve. Read a high half-life as slow loss. Turning to `O=C(NCCn1ccc(-c2ccc(F)c(F)c2)n1)N1CC[C@H](F)C1`, the outcome (in the data set with Trypanosoma cruzi [10]; in data set [4]; in the data set with Trypanosoma cruzi [5]; in the data set on Plasmodium falciparum; in the data set on Trypanosoma cruzi [14]; with Leishmania donovani) was Active. The compound further returned a half-life in data set [11] of 23 min. In addition, the selectivity ratio in data set [2] lay in the range of 588 to 3160. In addition, the selectivity ratio at 69 h in data set [3] worked out at 8650. In addition, the Stability result in [12] and in data set [15] was “Stable” in each case. Also, in data set [7], the solubility kinetic was > 20 µg/mL. For the same compound, the “fold change (FC)” value in the data set on Trypanosoma cruzi [13] came to 36. In addition, the half-maximal inhibitory concentration (IC50) in data set [8] came to 9 nM; in the data set with Trypanosoma cruzi [9], 16 nM. Besides, the Activity result in data set [16] and in data set [17] was “Toxic” in each case.
